This note sets out measurements from ChEMBL document CHEMBL4680310, “Identification of N-acyl-N-indanyl-α-phenylglycinamides as selective TRPM8 antagonists designed to mitigate the risk of adverse effects” (Bioorg Med Chem, 2021).

As usually defined, the inhibition is the relative decrease from the control value, in per cent. A word on the IC50: it is the concentration that gives 50% inhibition. By Cmax is commonly meant the peak of the concentration-time curve. A word on the Tmax: it is the time from dosing to the highest level. What is called AUC(0-inf) is total exposure, with the tail of the curve extrapolated. Low readings indicate low exposure, high ones high exposure. One may read the half-life as how long it takes for the measured level to halve. Read a low half-life as fast loss. As usually defined, the clearance is the rate of elimination divided by the concentration. A higher clearance goes with efficient removal. By bioavailability is commonly meant dose-corrected exposure relative to a reference, in per cent. High values mean good availability, low ones poor availability. What is called EC50 is the concentration that produces a half-maximal response. A high value points to weaker potency. As usually defined, the inhibition in vivo is the drop in the measured response relative to a control, in per cent.

Each structure is given as a SMILES string. Active and inactive are the calls of the source. No cut-off for these calls is given here.

One data set concerns the target CYP3A4 (Homo sapiens, UniProt P08684). Nature of the data set: Inhibition of CYP3A4 in human liver microsomes assessed as reduction in 1'-hydroxymidazolam formation using midazolam as substrate at 10 uM preincubated with enzyme and NADPH followed by substrate addition and measured after 10 mins by HPLC/MS-MS analysis relative to control. In kind it is ADME. The settings on record: probe midazolam (1'-hydroxymidazolam formation). In outline: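 Compound at 100 µM was pre-incubated at 37 °C with human liver microsomes (0.5 mg/mL) in 0.1 M phosphate pH 7.4 with 5 mM MgCl₂ and 1 mM NADPH. The mix was then diluted 10-fold into 25 µM midazolam in the same buffer and incubated 10 min at 37 °C. Ice-cold acetonitrile stopped the reaction. 1′-Hydroxymidazolam was quantified by HPLC-MS/MS, with ketoconazole (1 µM) as reference inhibitor.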
Background: Microsomes from liver hold many membrane-bound enzymes, among them those of drug oxidation.

The target of data set [1] is Transient receptor potential cation channel subfamily M member 8 (Rattus norvegicus, UniProt Q8R455). Nature of the data set: Antagonist activity at rat TRPM8 transfected in HEK293T cells assessed as reduction in menthol-induced calcium influx measured after 60 mins by Fluo-4 AM dye based fluorescence analysis. In kind it is cell-based. The method in brief: (§1)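 HEK293T cells were seeded at 5 × 10⁴ cells/well in DMEM with 10% FBS and transfected 4 h later. The vectors were pcDNA3.1 for TRPM8, TRPA1 and TRPV4, and pCI-neo for TRPV1. After 2 days, cells were dye-loaded for 60 min at 37 °C: Fluo-4 AM for TRPM8, TRPA1 and TRPV1, Fura-2 AM for TRPV4. Calcium was read on an FDSS reader. IC50 came from nonlinear regression, mean ± SEM (n = 3).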
Sequence of Transient receptor potential cation channel subfamily M member 8 (Rattus norvegicus, UniProt Q8R455) (Q8R455 whole entry): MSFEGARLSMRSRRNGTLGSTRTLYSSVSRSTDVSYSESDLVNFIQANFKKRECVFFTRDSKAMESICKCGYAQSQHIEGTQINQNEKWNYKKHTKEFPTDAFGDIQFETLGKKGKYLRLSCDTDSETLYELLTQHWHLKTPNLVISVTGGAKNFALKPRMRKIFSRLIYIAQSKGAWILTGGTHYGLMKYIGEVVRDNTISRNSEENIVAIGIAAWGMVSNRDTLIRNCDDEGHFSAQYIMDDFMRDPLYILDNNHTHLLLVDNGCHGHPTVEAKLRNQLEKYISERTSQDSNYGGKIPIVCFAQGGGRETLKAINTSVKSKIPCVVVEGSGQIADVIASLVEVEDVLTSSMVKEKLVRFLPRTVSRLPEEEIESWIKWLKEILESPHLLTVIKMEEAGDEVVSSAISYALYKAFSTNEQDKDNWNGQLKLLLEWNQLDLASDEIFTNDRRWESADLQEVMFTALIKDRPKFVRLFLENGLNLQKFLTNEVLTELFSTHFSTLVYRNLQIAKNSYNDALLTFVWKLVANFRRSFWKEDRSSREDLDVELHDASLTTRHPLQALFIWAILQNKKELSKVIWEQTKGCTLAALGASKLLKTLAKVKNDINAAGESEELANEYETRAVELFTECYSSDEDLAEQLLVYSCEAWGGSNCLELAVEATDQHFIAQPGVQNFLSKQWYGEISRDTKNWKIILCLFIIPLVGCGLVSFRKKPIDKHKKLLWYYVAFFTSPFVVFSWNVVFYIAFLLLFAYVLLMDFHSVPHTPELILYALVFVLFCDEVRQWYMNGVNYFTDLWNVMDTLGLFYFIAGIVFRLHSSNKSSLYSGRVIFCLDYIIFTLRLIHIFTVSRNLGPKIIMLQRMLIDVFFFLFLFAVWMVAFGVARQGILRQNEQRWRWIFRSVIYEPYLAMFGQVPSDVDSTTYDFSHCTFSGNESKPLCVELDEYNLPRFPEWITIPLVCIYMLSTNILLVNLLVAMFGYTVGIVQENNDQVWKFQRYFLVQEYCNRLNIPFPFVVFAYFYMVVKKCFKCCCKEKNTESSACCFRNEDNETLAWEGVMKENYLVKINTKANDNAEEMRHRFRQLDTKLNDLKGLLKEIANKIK

Data set [2] in a line: Cmax in Sprague-Dawley rat at 3 mg/kg, po measured upto 6 hrs by LC-MS/MS analysis. Details: route oral, dose 3 mg/kg, time <=6. The settings on record: in vivo. Format: ADME, organism-based. In outline: (§2)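 Rats were given a single oral or intravenous dose. Blood was taken from the jugular vein at 2, 15 and 30 min and at 1, 2, 4 and 6 h. Plasma levels were measured by LC-MS/MS. Each parameter was calculated from the mean plasma concentration of three animals.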

A short description of data set [3]: Tmax in Sprague-Dawley rat at 3 mg/kg, po by LC-MS/MS analysis. Format: ADME, organism-based. The conditions noted are these: in vivo, time <=6 hrs. In outline: as §2
Data set [4] can be described thus: AUC (0 to infinity) in Sprague-Dawley rat at 1 mg/kg, iv by LC-MS/MS analysis. Details: time infinity, route intravenous, dose 1 mg/kg. The conditions noted are these: in vivo. Format: ADME, organism-based. The method in brief: as §2
The nature of data set [5]: AUC (0 to infinity) in Sprague-Dawley rat at 3 mg/kg, po by LC-MS/MS analysis. Format: ADME, organism-based. Also on record: time infinity, route oral, dose 3 mg/kg. The conditions noted are these: in vivo. In outline:
as §2

Data set [6] can be described thus: Half life in Sprague Dawley rat at 1 mg/kg, iv by LC-MS/MS analysis. The settings on record: in vivo. In kind it is ADME, organism-based. In outline:
as §2

Data set [7] can be described thus: Total clearance in Sprague-Dawley rat at 1 mg/kg, iv measured upto 6 hrs by LC-MS/MS analysis. Format: ADME, organism-based. The settings on record: in vivo. In outline: as §2
Data set [8] can be described thus: Volume of distribution at steady state in Sprague-Dawley rat at 1 mg/kg, iv measured upto 6 hrs by LC-MS/MS analysis. In kind it is ADME, organism-based. The conditions noted are these: in vivo, read-out: Vdss. In outline: as §2
Data set [9] in a line: Oral bioavailability in Sprague-Dawley rat at 3 mg/kg measured upto 6 hrs by LC-MS/MS analysis. In kind it is ADME, organism-based. The conditions noted are these: in vivo. The method in brief: as §2
In data set [10] the target is Transient receptor potential cation channel subfamily A member 1 (Homo sapiens, UniProt O75762). Description: Inhibition of human TRPA1 transfected in HEK293T cells assessed as reduction in AITC-induced calcium influx measured after 60 mins by Fluo-4 AM dye based fluorescence analysis. Format: cell-based. The method in brief:
as §1

Data set [11] is described as follows: Toxicity in mouse assessed as convulsions at 300 mg/kg, po. In kind it is organism-based. The conditions noted are these: in vivo.
Data set [12] concerns the target Transient receptor potential cation channel subfamily V member 1 (Homo sapiens, UniProt Q8NER1). Description: Inhibition of human TRPV1 transfected in HEK293T cells assessed as reduction in capsaicin-induced calcium influx measured after 60 mins by Fluo-4 AM dye based fluorescence analysis. In kind it is cell-based. In outline: as §1
Data set [13] addresses Transient receptor potential cation channel subfamily V member 4 (Homo sapiens, UniProt Q9HBA0). Description: Inhibition of human TRPV4 transfected in HEK293T cells assessed as reduction in RN1747-induced calcium influx measured after 60 mins by Fura-2 AM dye based fluorescence analysis. In kind it is cell-based. The method in brief: as §1
The target of data set [14] is T1, Nuclear receptor subfamily 1 group I member 2 (Homo sapiens, UniProt O75469).
T1 sequence (O75469 whole entry): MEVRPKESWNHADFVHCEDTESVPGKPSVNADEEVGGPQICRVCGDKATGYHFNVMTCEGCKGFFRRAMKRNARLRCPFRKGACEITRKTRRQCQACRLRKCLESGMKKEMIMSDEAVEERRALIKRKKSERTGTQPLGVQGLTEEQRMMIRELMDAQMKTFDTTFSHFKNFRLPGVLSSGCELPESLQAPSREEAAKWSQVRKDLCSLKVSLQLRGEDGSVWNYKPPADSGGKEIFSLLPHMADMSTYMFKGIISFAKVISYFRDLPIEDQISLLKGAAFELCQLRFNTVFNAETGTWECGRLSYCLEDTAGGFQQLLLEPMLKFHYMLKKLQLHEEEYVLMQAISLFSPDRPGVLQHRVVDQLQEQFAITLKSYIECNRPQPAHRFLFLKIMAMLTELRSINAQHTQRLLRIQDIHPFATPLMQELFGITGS
Description: Activation of human PXR ligand binding domain incubated for 1 hr by TR-FRET assay. In kind it is ADME.

Data set [15] deals with Transient receptor potential cation channel subfamily M member 8 (Homo sapiens, UniProt Q7Z2W7). Nature of the data set: Antagonist activity at human TRPM8 transfected in HEK293T cells assessed as reduction in menthol-induced calcium influx measured after 60 mins by Fluo-4 AM dye based fluorescence analysis. Format: cell-based.
Sequence of Transient receptor potential cation channel subfamily M member 8 (Homo sapiens, UniProt Q7Z2W7) (Q7Z2W7 whole entry): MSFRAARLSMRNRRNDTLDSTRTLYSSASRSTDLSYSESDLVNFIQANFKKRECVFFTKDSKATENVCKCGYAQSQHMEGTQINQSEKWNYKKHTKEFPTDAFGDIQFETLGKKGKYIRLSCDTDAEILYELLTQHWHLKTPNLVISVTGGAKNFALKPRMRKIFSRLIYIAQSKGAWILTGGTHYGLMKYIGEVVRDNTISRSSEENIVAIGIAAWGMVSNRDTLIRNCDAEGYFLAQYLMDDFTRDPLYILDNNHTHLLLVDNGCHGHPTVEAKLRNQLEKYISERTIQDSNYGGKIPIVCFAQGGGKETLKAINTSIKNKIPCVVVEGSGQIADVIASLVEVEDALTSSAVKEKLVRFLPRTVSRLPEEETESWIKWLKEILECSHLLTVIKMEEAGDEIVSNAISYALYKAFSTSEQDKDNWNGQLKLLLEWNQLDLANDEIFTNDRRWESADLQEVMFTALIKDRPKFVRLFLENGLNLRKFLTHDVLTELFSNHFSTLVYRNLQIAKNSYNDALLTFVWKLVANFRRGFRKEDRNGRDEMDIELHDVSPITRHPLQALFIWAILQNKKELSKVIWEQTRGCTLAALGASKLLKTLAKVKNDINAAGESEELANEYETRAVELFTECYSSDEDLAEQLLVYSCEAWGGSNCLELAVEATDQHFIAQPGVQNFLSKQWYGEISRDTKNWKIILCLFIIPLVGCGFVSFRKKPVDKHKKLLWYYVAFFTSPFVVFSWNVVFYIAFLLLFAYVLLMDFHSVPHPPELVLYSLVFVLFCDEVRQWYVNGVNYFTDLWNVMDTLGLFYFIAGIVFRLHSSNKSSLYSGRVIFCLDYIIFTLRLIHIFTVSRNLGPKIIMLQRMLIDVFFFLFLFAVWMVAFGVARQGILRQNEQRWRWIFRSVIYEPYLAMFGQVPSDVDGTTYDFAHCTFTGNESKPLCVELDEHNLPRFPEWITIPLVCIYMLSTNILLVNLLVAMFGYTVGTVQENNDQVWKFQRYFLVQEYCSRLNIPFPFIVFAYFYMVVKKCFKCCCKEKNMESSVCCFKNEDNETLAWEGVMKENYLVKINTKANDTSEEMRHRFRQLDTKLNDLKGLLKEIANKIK
Data set [16] is described as follows: In vivo antagonist activity at TRPM8 in Sprague-Dawley rat assessed as inhibition of icilin-induced wet dog shakes at 10 mg/kg, po administered 1 hr prior to icilin administration and measured after 5 mins for 5 mins. Format: functional. The settings on record: 1.167 h, time 70 min. In outline: (§3)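 Female rats received vehicle or compound orally. After 1 or 4 h, icilin (1 mg/mL in PEG 400) was given intraperitoneally. Wet-dog shakes were counted for 5 min, starting 5 min after icilin. Results are percent inhibition versus vehicle-treated counts, mean ± SEM (n = 5).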

In data set [17] the test system is Rattus norvegicus. Nature of the data set: Inhibition of overactive bladder activity in Sprague-Dawley rat assessed as inhibition of cold-induced voiding behaviour by measuring mean voided volume at 10 mg/kg, po administered 1 hr prior to cold exposure and measured at 2 mins interval for 4 hrs (reference value: 0.57 +/- 0.05 ml). In kind it is functional. The settings on record: time 5 hrs.

For data set [18], the system named is Rattus norvegicus. Nature of the data set: Inhibition of overactive bladder activity in Sprague-Dawley rat assessed as inhibition of cold-induced voiding behaviour by measuring reduction in voiding frequency at 10 mg/kg, po administered 1 hr prior to cold exposure and measured at 2 mins interval for 4 hrs. Format: functional, organism-based. The settings on record: time 5.0 hrs.

Data set [19] concerns Rattus norvegicus. Description: Inhibition of overactive bladder activity in Sprague-Dawley rat assessed as inhibition of cold-induced voiding behaviour by measuring total voided volume at 10 mg/kg, po administered 1 hr prior to cold exposure and measured at 2 mins interval for 4 hrs (reference value: 5.57 +/-0.27 ml). In kind it is functional. The settings on record: time 5 hrs.

The nature of data set [20]: Drug uptake in rat brain measured after 4 hrs. In kind it is ADME, tissue-based. The conditions noted are these: read-out: Drug uptake.
Data set [21] is described as follows: Plasma concentration in rat measured after 4 hrs. In kind it is ADME, cell-free.
Data set [22] in a line: Ratio of drug level in rat brain to plasma measured after 4 hrs. Format: ADME, cell-free. The conditions noted are these: read-out: BPR.
A short description of data set [23]: In vivo antagonist activity at TRPM8 in Sprague-Dawley rat assessed as inhibition of icilin-induced wet dog shakes at 10 mg/kg, po administered 4 hrs prior to icilin administration and measured after 5 mins for 5 mins. In kind it is functional. The conditions noted are these: 4.167 h, time 250 min. The method in brief: as §3

Sequence of CYP3A4 (P08684 whole entry): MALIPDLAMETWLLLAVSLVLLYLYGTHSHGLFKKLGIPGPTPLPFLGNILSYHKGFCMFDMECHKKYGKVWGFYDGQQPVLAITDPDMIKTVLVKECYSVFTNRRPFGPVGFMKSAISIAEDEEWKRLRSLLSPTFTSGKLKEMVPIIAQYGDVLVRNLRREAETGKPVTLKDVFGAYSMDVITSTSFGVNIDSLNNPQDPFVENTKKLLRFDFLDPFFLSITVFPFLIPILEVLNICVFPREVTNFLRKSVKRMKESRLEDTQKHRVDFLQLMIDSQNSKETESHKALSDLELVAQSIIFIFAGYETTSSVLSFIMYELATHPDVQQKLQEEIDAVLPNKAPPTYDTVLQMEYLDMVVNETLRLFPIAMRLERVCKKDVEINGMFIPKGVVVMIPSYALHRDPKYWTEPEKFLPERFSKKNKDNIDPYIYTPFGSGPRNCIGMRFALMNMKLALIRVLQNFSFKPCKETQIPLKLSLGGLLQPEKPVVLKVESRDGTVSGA
Sequence of Transient receptor potential cation channel subfamily A member 1 (O75762 whole entry): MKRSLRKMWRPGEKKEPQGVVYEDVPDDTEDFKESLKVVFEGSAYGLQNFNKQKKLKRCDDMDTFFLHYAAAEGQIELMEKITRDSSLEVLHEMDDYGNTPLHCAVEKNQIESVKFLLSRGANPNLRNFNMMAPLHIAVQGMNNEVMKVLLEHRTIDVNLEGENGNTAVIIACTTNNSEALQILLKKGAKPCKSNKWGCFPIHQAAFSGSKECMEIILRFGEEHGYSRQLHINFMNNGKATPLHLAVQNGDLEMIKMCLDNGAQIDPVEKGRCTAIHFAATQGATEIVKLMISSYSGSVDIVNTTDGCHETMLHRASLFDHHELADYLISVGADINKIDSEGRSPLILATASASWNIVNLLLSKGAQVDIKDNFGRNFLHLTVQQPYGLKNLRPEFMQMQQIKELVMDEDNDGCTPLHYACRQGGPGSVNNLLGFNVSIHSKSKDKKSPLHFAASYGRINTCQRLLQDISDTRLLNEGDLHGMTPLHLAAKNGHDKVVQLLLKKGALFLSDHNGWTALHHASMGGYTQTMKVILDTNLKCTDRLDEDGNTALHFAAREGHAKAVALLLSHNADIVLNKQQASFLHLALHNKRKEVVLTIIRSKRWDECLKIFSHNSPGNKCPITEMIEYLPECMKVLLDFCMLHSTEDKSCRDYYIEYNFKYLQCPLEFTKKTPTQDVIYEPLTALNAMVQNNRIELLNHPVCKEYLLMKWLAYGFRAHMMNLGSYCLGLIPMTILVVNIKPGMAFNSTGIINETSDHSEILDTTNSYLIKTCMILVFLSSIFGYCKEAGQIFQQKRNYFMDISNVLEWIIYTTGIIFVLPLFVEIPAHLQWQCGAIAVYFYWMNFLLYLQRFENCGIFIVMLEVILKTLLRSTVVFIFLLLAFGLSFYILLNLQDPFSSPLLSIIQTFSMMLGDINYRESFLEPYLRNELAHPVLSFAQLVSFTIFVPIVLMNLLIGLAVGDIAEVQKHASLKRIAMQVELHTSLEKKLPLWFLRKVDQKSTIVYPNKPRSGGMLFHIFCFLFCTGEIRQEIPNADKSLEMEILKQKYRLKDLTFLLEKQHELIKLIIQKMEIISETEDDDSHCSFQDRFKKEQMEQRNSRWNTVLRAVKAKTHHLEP
Sequence of Transient receptor potential cation channel subfamily V member 1 (Q8NER1 whole entry): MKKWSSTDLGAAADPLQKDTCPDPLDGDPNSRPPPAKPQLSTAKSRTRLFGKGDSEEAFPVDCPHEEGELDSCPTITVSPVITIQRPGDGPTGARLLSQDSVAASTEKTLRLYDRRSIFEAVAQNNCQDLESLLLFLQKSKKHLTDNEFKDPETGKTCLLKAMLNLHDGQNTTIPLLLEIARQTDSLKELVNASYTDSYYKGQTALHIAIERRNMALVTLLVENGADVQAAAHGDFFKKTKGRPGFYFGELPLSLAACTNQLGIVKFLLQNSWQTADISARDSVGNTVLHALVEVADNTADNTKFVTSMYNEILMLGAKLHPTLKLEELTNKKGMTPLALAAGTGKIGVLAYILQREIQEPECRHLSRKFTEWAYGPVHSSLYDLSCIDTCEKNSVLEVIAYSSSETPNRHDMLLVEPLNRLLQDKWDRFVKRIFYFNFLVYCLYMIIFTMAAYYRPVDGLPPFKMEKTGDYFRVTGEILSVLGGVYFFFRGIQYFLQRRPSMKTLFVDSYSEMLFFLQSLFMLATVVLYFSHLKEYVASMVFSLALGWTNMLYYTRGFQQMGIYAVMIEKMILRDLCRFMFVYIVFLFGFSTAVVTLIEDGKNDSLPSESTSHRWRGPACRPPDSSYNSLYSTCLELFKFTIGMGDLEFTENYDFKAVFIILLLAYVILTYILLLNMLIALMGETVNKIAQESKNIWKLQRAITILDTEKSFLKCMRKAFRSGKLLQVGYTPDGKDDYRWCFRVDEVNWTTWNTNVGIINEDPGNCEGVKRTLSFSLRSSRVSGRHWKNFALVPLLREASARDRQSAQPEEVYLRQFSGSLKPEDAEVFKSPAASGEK

For the compound `COc1ncccc1C(=O)N([C@@H]1CCc2c(F)cc(Cl)cc21)[C@@H](C(N)=O)c1ccccc1`, at CYP3A4, the inhibition at 10 min, 10 µM turned out to be 22%.

With `Cc1ncccc1C(=O)N([C@@H]1CCc2c(F)cc(Cl)cc21)[C@@H](C(N)=O)c1ccccc1`, the inhibition at 10 min, 10 µM at CYP3A4 was 17%. The IC50 in [1] was 0.08 µM; in data set [10], more than 30 µM; in data set [12], more than 30 µM; in data set [13], more than 30 µM. This compound showed a Cmax in data set [2] of 466 ng/mL. Also, in data set [3], the Tmax is 40 min. For the same compound, the total exposure AUC(0-inf) in data set [4] was 674 ng·h/mL; in [5] it was 1110 ng·h/mL. For the same compound, in data set [6], the half-life came out at 64 min. The compound also showed a clearance in [7] of 25 mL/min/kg. The Vd in data set [8] stood at 1.89 L/kg. The bioavailability in data set [9] is 55%. Besides, the Activity result in data set [11] is “Non-Toxic”.

On to `NC(=O)[C@@H](c1ccccc1)N(C(=O)c1cccnc1)[C@@H]1CCc2c(F)cc(F)cc21`, for which the midpoint of the response in [14], the EC50, lay at 47 µM.

`C[C@H](c1cc(F)cc(F)c1)N(C(=O)c1ccccc1O)[C@@H](C(N)=O)c1ccccc1`: the EC50 in data set [14] turned out to be 12 µM.

Turning to `NC(=O)[C@@H](c1ccccc1)N(C(=O)c1cccnc1N)[C@@H]1CCc2c(F)cc(Cl)cc21`, the inhibition at 10 min, 10 µM on CYP3A4 came to 18%.

In the case of `NC(=O)[C@@H](c1ccccc1)N(C(=O)c1ccccc1)[C@@H]1CCc2ncccc21`, the 50% inhibitory concentration (IC50) in data set [15] was 19.5 µM.

Regarding `C[C@H](c1cc(F)cc(F)c1)N(C(=O)c1ccccc1)[C@@H](C(N)=O)c1ccccc1`, it took 10.3 µM to reach a half-maximal effect in data set [14] (EC50). In addition, the inhibition at 10 min, 10 µM on CYP3A4 is 27%. For the same compound, the inhibition in vivo at 10 mg/kg came out at 100% in data set [16] and 97% in data set [23]. Further, the Activity in the data set with Rattus norvegicus [17] is 0.75 mL; in the data set with Rattus norvegicus [19], 5.81 mL. In addition, the inhibition result in the data set with Rattus norvegicus [18] is “Active”. The concentration at 4 h turned out to be 171 µM in data set [20] and 103 µM in data set [21]. The Kp at 4 h in [22] came to 1.66.

In data set [14], `NC(=O)[C@@H](c1ccccc1)N(C(=O)c1cccnc1)[C@@H]1CCc2c(F)cc(Cl)cc21` gave an EC50 of 131 µM. Further, the inhibition at 10 min, 10 µM at CYP3A4 worked out at 65%. Moreover, in data set [11], the Activity entry is reported as “Non-Toxic”.
